Data as given in ChEMBL document CHEMBL1124024, “Crystal structures and pharmacologic activities of 1,4-dihydropyridine calcium channel antagonists of the isobutyl methyl 2,6-dimethyl-4-(substituted phenyl)-1,4-dihydropyridine-3,5-dicarboxylate (nisoldipine) series” (J Med Chem, 1988).

Key:
Cavia porcellus = species on record: Cavia porcellus; assay: Inhibition of tonic (slow) component of K+ depolarization response in guinea pig ileal longitudinal smooth muscle; type: functional; conditions: Muscle tissue
How it was run: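 Longitudinal strips of terminal ileum from male guinea pigs (300-500 g) held in aerated physiologic saline under 500 mg resting tension, with isotonic recording. A control maximal response to 80 mM KCl depolarizing saline was taken, followed by washout and 30-min re-equilibration. Antagonist was then equilibrated for 30 min and the K+ response measured again. One concentration per tissue; contraction read in mm from baseline.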

[1] = target: Voltage-gated L-type calcium channel (Cavia porcellus); assay: Inhibition of [3H]nitrendipine binding to guinea pig ileal longitudinal smooth muscle

SMILES	IC50 (Cavia porcellus) [nM]	IC50 [1] [nM]
CO/C(O)=C1\C(C)=NC(C)=C(C(=O)OCC(C)C)C1c1cccc(OC)c1 (configuration not stated)	7.1	2.3
CO/C(O)=C1\C(C)=NC(C)=C(C(=O)OCC(C)C)C1c1cccc(C(F)(F)F)c1 (configuration not stated)	15	0.14
CO/C(O)=C1\C(C)=NC(C)=C(C(=O)OCC(C)C)C1c1ccc(Cl)cc1 (configuration not stated)	27	2.8
CO/C(O)=C1\C(C)=NC(C)=C(C(=O)OCC(C)C)C1c1ccc(F)cc1 (configuration not stated)	6.8	1.5

The next compounds have a lower IC50 (Cavia porcellus) than those just listed; values first:

IC50 (Cavia porcellus) [nM]	IC50 [1] [nM]	SMILES
3.3	0.25	CO/C(O)=C1\C(C)=NC(C)=C(C(=O)OCC(C)C)C1c1ccccc1 (configuration not stated)
2.1	0.027	CO/C(O)=C1\C(C)=NC(C)=C(C(=O)OCC(C)C)C1c1ccccc1C(F)(F)F (configuration not stated)
0.59	0.0081	CO/C(O)=C1\C(C)=NC(C)=C(C(=O)OCC(C)C)C1c1cccc([N+](=O)[O-])c1 (configuration not stated)
0.27	0.013	CO/C(O)=C1\C(C)=NC(C)=C(C(=O)OCC(C)C)C1c1cccc(C#N)c1 (configuration not stated)
0.22	–	CO/C(O)=C1\C(C)=NC(C)=C(C(=O)OCC(C)C)C1c1ccccc1[N+](=O)[O-] (configuration not stated)
